Data on seven compounds can be found in publication PMC6299426 (Theranostics, 2018).

Like-named read-outs stand apart in the source and are kept apart here. Marks after values point to notes of the source that are not given here.

Data set [1] concerns D-amino acid oxidase (DAAO). The data set is described as follows: D-serine oxidation by pure DAAO in vitro. The format is biochemical. Particulars: 89 μM, 15 min at 37 °C; control 13%.
Data set [2] can be described thus: Identification of albiflorin metabolites in vivo. The conditions noted are these: after albiflorin administration. Also noted: species or system ICR mice. The gist of the method: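 Fecal metabolites were profiled by LC/MSn-IT-TOF. Feces were extracted with methanol (1/10, g/mL) by ultrasound for 30 min and centrifuged 10 min at 21100 ×g; 20 μL of supernatant was injected. Separation used a C18 column (250 × 4.6 mm, 5 μm) with a water/0.5% formic acid–methanol gradient at 0.8 mL/min over 45 min. Brain was sampled 2 h after oral dosing at 14 mg/kg, with analytes quantified by HPLC-MS/MS.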

The test system of data set [3] is reserpine-induced acute depression model mice. As to the kind of experiment: Body temperature in reserpine-induced acute depression model. The class given is in vivo, ICR mice. Particulars: 7 days, 4 h after reserpine, model 34.55±0.25.
Data set [4] shares this test system. The data set is described as follows: Degree of ptosis in reserpine-induced acute depression model. The conditions noted are these: 7 days, 1 h after reserpine, scale 0-4, model 2.7. The format is in vivo, ICR mice.
In data set [5] the test system is chronic stress-induced depression model rats. As to the kind of experiment: Sugar preference test in chronic stress-induced depression model. The format is in vivo, SD rats. The conditions noted are these: 14 mg/kg orally, 14 days. The gist of the method: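 SD rats were exposed to multiple alternating stressors for 8 weeks; there were 6 groups of 10, including an unstressed control. Treatment lasted 14 days, and PGF rats stayed on antibiotics throughout. Sugar preference was tested on days 0 and 14. Data are mean ± standard deviation, analysed by two-way ANOVA and t-test.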

Data set [6] deals with D-amino acid oxidase (DAAO) (Mus musculus, UniProt P18894). The data set is described as follows: DAAO activity in mouse brain homogenate. The format is biochemical, ICR mice. Particulars: 5 and 10 μg/mL, 30 min at 37 °C. A digest of the protocol:
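Brains from ten ICR mice, killed by cervical dislocation, were rinsed in saline, blotted, weighed and homogenized in 2 volumes (v/w) saline. Test compounds at final 5 or 10 μg/mL were added and incubated 30 min at 37 °C. DAAO activity was measured by ELISA kit.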

The subject of data set [7] is reserpine-induced acute depression model mice. The data set is described as follows: Tail suspension test in reserpine-induced acute depression model. The conditions noted are these: model group 140.6 ± 13.6 s. The format is in vivo, ICR mice.
The test system is the same in data set [8]. As to the kind of experiment: Out-circle rate in reserpine-induced acute depression model. The class given is in vivo, ICR mice. The conditions noted are these: 7 days, in 15 s, model 20.0.
Data set [9] concerns carboxylesterase of the gut microbiota. The class given is biochemical, SD rats. Particulars: without inhibitor 100%. The gist of the method:
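Carboxylesterase inhibitor BNPP (0.3, 0.9 or 3 mM) was added together with test compound (final 1 mg/mL) to pre-incubated pooled SD rat colon-content cultures. Incubation was anaerobic (N2) at 37 °C. Conversion was followed by C18 LC/MSn-IT-TOF.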

D-amino acid oxidase (DAAO) (Mus musculus, UniProt P18894), sequence (P18894 whole entry): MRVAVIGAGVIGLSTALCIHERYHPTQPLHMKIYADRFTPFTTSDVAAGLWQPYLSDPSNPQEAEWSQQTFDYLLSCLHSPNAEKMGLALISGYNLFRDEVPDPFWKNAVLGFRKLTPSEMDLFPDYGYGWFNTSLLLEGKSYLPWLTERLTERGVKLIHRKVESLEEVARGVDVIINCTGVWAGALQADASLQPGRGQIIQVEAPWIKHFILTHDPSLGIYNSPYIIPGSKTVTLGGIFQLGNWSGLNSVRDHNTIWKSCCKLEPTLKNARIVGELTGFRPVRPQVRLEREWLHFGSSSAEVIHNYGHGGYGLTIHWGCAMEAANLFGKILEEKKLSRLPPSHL

As to `O=C(O)c1ccccc1` [benzoic acid, Benzoic acid], the “D-serine in DAAO system (%)” value in [1] is listed as 32%. The “Where the metabolite was detected in mice” value in data set [2] was “detected in plasma, feces and brain”. Further, in [3] (14 mg/kg), the Body temperature is listed as 35.23±0.40 ºC. In addition, the “Mean score of ptosis” value in [4] (14 mg/kg) is listed as 1.7 ^*. The “Sugar preference values vs depression group” value in data set [5] is listed as “significantly higher”. The “Activity of DAAO in brain homogenate” value in data set [6] is “significantly inhibit”. Moreover, the “Immobility time in tail suspension test” value in [7] (14 mg/kg for 7 days) was 99.5 ± 10.1 s. Besides, the Rate of out-circle in [8] (14 mg/kg) is on record as 70.0 ^* %.
Consider hydroxylalbiflorin [M1], for which, in [2], the “Where the metabolite was detected in mice” value was “only detected in the feces”.
The same measure, in the same setting: next, “glucuronic acid-conjugated albiflorin [M3]”: “only detected in the feces”; dihydroxylalbiflorin [M2]: “only detected in the feces”.
Consider `O=[N+]([O-])c1ccc(OP(=O)(O)Oc2ccc([N+](=O)[O-])cc2)cc1` [BNPP, bis-p-nitrophenyl phosphate], for which the “Albiflorin conversion rate in presence of inhibitor” value in [9] (BNPP 0.3 mM) came out at 82.7%; in [9] (BNPP 0.9 mM), 51.5%; in [9] (BNPP 3 mM), 11.3%.
Take `Cc1cc(C(=O)O)n[nH]1` [AS057278, reference compound]: the “D-serine in DAAO system (%)” value in data set [1] is listed as 38%.
`CNCCC(Oc1ccc(C(F)(F)F)cc1)c1ccccc1` (stereo not shown) [fluoxetine, reference compound]: the Body temperature in data set [3] (10 mg/kg) is listed as 35.31±0.26 ºC. In addition, in [4] (10 mg/kg), the “Mean score of ptosis” value is reported as 1.4 ^*. For the same compound, the “Immobility time in tail suspension test” value in data set [7] (10 mg/kg for 7 days) was determined as 76.0 ± 17.8 s. In data set [8] (10 mg/kg), this compound showed a Rate of out-circle of 60.0%.
